Reference: ChEMBL document CHEMBL3414473
Active and inactive are the calls of the source. The calls are words filed in the database; no cut-off is given here.

Experiments:
[1] = system: LNCaP; experiment: Induction of Akt localization to human LNCAP cell membrane after 24 hrs by immunofluorescence staining analysis; assay type: functional, cell-based
Summary of the method: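 LNCaP cells on poly-L-lysine-coated surfaces, treated in serum-free medium for 24 h. Fixed in 4% formaldehyde, permeabilized with 0.1% Triton X-100, blocked in 1% FBS, primary antibody (1:300) overnight, then Alexa Fluor secondary 2 h; DAPI nuclei; confocal imaging with cross-sectional fluorescence intensity analysis.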

[2] = system: PC-3; experiment: In vivo antitumor efficacy in human PC3 cells xenografted athymic nude mouse assessed as decrease in phosphorylation of MDM2 in tumor at 50 mg/kg, ip for 21 days relative to vehicle treated control; assay type: functional, organism-based; design: dose 50 mg/kg
Summary of the method: (§1)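 Athymic nude mice given PC-3 cells sc (1 × 10⁶ per mouse); at about 50 mm³, randomized (n = 7) and dosed once daily for 21 days either ip at 50 mg/kg (vehicle saline/PEG400/DMSO/Tween 80, 65:20:10:5) or by oral gavage at 100 mg/kg (vehicle 0.5% methylcellulose/0.1% Tween 80 in water). Tumor volume measured weekly by calipers (width² × length × 0.52); phospho-proteins checked by Western blotting of tumor lysates.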

[3] = target: T1, PH domain leucine-rich repeat-containing protein phosphatase 1 (Homo sapiens, UniProt O60346); conditions: LNCaP, 2.5 to 25 uM
T1 sequence (O60346 whole entry, the tested form may be a part): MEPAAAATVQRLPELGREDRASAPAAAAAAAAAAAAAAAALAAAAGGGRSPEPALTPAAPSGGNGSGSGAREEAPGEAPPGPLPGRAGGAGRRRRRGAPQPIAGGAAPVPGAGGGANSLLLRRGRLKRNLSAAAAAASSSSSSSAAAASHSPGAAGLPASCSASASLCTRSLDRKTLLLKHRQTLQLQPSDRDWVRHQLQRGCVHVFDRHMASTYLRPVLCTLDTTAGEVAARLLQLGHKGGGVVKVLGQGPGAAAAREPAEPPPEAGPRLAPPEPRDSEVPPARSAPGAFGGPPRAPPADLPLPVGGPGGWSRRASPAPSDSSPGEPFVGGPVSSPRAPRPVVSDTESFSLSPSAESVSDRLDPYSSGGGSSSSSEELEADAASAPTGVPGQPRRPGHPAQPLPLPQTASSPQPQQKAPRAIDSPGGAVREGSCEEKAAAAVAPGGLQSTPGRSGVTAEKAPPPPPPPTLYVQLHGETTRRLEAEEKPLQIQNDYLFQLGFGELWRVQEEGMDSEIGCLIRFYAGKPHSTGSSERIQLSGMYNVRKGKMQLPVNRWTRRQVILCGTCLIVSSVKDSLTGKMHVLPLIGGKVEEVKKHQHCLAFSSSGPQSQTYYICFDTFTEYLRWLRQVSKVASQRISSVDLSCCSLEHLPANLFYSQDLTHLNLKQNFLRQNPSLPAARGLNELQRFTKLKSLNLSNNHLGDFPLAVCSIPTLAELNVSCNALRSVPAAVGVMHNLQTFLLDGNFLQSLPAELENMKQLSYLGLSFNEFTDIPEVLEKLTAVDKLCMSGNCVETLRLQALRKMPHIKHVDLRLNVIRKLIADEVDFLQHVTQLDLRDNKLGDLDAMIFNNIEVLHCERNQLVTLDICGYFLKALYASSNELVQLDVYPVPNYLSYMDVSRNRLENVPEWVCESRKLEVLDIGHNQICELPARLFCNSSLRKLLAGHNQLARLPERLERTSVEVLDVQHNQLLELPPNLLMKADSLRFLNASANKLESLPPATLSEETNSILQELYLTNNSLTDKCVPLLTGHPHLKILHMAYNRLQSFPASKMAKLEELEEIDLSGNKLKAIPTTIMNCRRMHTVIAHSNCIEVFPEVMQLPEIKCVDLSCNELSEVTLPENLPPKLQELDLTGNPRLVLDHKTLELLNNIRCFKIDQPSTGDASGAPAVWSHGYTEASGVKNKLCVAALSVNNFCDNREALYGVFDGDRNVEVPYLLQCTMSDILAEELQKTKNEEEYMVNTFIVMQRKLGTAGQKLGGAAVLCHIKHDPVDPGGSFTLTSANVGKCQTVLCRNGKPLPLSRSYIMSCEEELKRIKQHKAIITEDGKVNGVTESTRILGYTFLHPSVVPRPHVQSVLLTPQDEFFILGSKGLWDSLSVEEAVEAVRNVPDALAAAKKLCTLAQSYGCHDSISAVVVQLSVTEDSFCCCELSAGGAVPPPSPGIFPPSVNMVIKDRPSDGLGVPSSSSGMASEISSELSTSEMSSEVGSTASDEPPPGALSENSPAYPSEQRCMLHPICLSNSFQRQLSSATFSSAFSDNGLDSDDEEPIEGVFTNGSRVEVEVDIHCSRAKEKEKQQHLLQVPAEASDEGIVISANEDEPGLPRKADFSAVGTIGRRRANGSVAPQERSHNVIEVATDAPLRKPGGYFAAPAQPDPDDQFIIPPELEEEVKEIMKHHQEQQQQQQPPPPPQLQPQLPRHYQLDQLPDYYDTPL

[4] = system: PC-3; experiment: In vivo antitumor efficacy in human PC3 cells xenografted athymic nude mouse assessed as decrease in phosphorylation of Akt at Thr308 in tumor at 100 mg/kg, po for 21 days relative to vehicle treated control; assay type: functional, organism-based; design: dose 100 mg/kg; summary of the method: as §1
[5] = target: T2, Scaffold protein ILK (Homo sapiens, UniProt Q13418); experiment: Binding affinity to GST-tagged PH domain of ILK (unknown origin) by surface Plasmon resonance spectroscopy
T2 sequence (Q13418 whole entry): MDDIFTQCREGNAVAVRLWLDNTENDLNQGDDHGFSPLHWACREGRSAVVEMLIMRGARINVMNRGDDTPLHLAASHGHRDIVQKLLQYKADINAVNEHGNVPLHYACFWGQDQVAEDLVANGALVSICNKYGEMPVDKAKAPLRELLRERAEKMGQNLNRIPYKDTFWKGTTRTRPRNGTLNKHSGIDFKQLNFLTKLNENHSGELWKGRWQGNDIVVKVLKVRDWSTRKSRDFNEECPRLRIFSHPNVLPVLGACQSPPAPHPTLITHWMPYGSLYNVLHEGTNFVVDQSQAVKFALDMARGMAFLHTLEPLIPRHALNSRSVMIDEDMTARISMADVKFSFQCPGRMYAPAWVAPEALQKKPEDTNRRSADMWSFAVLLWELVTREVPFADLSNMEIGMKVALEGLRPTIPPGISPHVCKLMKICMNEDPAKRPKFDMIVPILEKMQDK
Summary of the method: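 SPR: GST-tagged PH domain fusion protein immobilized on CM5 chip by amine coupling to about 17000 RU. Analyte injected at 1–20 µM at 30 µL/min; DMSO in samples and running buffer ≤1% (v/v). Kd obtained from sensorgram fitting.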

[6] = target: T1, PH domain leucine-rich repeat-containing protein phosphatase 1; experiment: Inhibition of PHLPP1-mediated reduction in phosphorylation of Akt at Ser473 in human LNCAP cells after 24 hrs by Western blot analysis; assay type: cell-based
Summary of the method: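 LNCaP or PC-3 cells treated at various concentrations for 24 h in serum-free medium. Lysed in SDS buffer (50 mM Tris pH 8, 10 mM EDTA, 1% SDS, protease inhibitors); equal protein run on SDS-PAGE and transferred to nitrocellulose. Primary antibodies 1:1000 overnight at 4 °C, HRP secondary 1:2000; detected by ECL.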

[7] = system: PC-3; experiment: In vivo antitumor efficacy in human PC3 cells xenografted athymic nude mouse assessed as decrease in phosphorylation of IKK in tumor at 50 mg/kg, ip for 21 days relative to vehicle treated control; assay type: functional, organism-based; design: dose 50 mg/kg; summary of the method: as §1
[8] = system: PC-3; experiment: In vivo antitumor efficacy in human PC3 cells xenografted athymic nude mouse assessed as decrease in phosphorylation of MDM2 in tumor at 100 mg/kg, po for 21 days relative to vehicle treated control; assay type: functional, organism-based; design: dose 100 mg/kg; summary of the method: as §1

- inhibition [3]: Active
- Kd [5]: 6.2 µM
- inhibition [6]: Dose-dependent effect
Structure (SMILES): Cc1c(S(N)(=O)=O)cc2c(c1C)OC(C)(CCCC(C)C)CC2 (stereo not drawn)
- Activity [1]: Dose-dependent effect
- inhibition [2]: Active
- inhibition [4]: inactive
- inhibition [7]: Active
- Activity [8]: Active
